High-throughput results (PubChem)
hERG rescue – hERG rescue from dofetilide block, primary screen, cell-based, CHO-hERG, FluxOR thallium flux, dofetilide IC70; Voltage-gated inwardly rectifying potassium channel KCNH2 (Homo sapiens), Q12809; dofetilide IC70 present; activation (rescue from dofetilide block), less the hit threshold, % at 10 µM; 0.51% of 310,000 active;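 active = activation above the mean of controls blocked by dofetilide plus 5 SD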;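 also: thallium influx through hERG after potassium depolarization seen as dye fluorescence rise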
KCNK9 block – KCNK9 potassium channel inhibitors, primary screen, HEK293 cells, thallium flux; Potassium channel subfamily K member 9 (Homo sapiens), Q9NPC2; FluxOR thallium flux fluorescence; hits give low values; B-score at 10 µM; 1.2% of 310,000 active; AID 488922, 2010;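 active = ratio B-score over 3 SD below the library mean, with starting fluorescence within 5 SD of its mean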;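 also: negative B-score means less thallium flux so channel inhibition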
KCNK3 inh – human KCNK3 channel inhibitors, primary screen, CHO cells, FluxOR thallium flux, B-score; FluxOR fluorescence; hits give low values; B-score at 10 µM; 0.84% of 340,000 active;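 active = B-score under library mean minus 4 SD, starting fluorescence ratio at most library mean plus 5 SD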;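 also: more negative B-score means stronger inhibition of thallium flux through KCNK3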
Target sequence (O14649 whole entry, looked up): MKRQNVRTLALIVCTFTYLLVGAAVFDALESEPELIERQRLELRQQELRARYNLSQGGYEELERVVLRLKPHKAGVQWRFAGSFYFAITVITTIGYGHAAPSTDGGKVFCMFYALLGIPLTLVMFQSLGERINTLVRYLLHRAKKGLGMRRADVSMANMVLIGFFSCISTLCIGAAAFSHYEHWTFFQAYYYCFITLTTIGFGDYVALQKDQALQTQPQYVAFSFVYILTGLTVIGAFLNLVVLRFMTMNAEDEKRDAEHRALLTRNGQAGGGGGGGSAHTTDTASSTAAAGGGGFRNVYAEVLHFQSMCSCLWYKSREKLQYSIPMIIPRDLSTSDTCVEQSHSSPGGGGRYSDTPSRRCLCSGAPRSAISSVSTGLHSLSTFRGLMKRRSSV
KCNQ1 block – inhibitors of human KCNQ1 channel, primary screen, cell-based, thallium flux, high-throughput. 1.3% of 310,000 active. B-score at 10 µM. CHO-K1 KCNQ1, FluxOR thallium flux fluorescence; hits give high values;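 active = compounds whose thallium flux B-score, printed positive for inhibition, exceeds three library SD while starting fluorescence stays within three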;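 also: channel opened by potassium depolarization with thallium stimulus after 20 min compound exposure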
KCNQ1 act – potentiators or activators of KCNQ1 channel, primary screen, cell-based, thallium flux, high-throughput. CHO-K1 KCNQ1, thallium flux FluxOR fluorescence; hits give high values. B-score at 10 µM. 0.35% of 310,000 active. AID 2648, 2010;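 active = fluorescence ratio B-score, a plate-corrected score, at least three library SD, with initial intensity B-score within 5 SD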
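Assay system: CHO-K1 cells stably expressing KCNQ1. Medium: assay buffer for compound exposure, DMSO matched across wells. Timing: 37 °C overnight plating, 90-min dark dye load, 20-min compound pretreatment. Signal: kinetic FluxOR fluorescence, 10 s baseline plus 110 s post-stimulus.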
Starred values were filed as active, the others as inactive; i = inactive; . = no result given. This is a sample that favours compounds with a hit; in the whole collection about 3.1% have one here.

SMILES	hERG rescue	KCNK9 block	KCNK3 inh	KCNQ1 block	KCNQ1 act
Cc1ccc(CCNC(=O)C2CCN(S(=O)(=O)c3ccc4c(c3)NC(=O)CO4)CC2)cc1	-4	i	i	i	i
N#CC1=C(N)NC(SCc2ccccc2)=C(C#N)C12CCCCC2	-37	i	i	i	i
CCOc1ccc2[nH]c(=O)c(CN(CCc3ccccc3)C(=O)N3CCOCC3)cc2c1	-5	i	i	i	i
Oc1ccc(Br)cc1-c1n[nH]c(=S)n1Cc1ccccc1	5.9*	i	i	i	11*
CC(C)(C)c1cc(CP(=O)(c2ccccc2)c2ccccc2)cc(C(C)(C)C)c1O	-7	i	i	6*	i
CCOc1ccc(N(C)S(=O)(=O)c2ccc(C)c(C(=O)Nc3nnc(C4CC4)s3)c2)cc1	.	.	i	.	.
COc1ccc(C=C(C(=O)O)c2ccc(OC)cc2)cc1	.	.	i	.	.
CCC(=O)c1ccc(OCC(=O)OCC(=O)c2cc(C)n(CC3CCCO3)c2C)cc1 (stereo not given)	-16	i	i	i	i
CCCCc1ncc(CN2CCN(Cc3ccc(C)cc3)C(CCO)C2)[nH]1 (stereo not given)	-10	i	i	i	i
COc1ccc(/C=C/C(=O)N2c3ccccc3Sc3ccc(C(F)(F)F)cc32)cc1	-11	-7.3*	i	i	i
COc1ccc2c(c1)C(CC(=O)NN)CCC2 (stereo not given)	.	.	i	.	.
C=CCNc1nc(Nc2ccc([N+](=O)[O-])cc2)nc(N2CCCC2)n1	-20	i	i	8*	i
CCCOc1ccc(-c2c(C(=O)N/N=C/c3ccc(C)cc3)nnn2-c2nonc2N)cc1	-7	i	i	i	i
CCn1c(SCC(=O)OCC(=O)N2c3ccccc3NC(=O)C2(C)C)nnc1-c1ccco1	7.0*	i	i	i	i
CC(=O)c1cc2c(cc1NS(=O)(=O)c1ccc3c(c1)OCCO3)OCO2	5.1*	i	i	i	i
O=C(CN1CCN(CCN2C(=O)c3cccc4cccc(c34)C2=O)CC1)c1ccc(F)cc1	-5	i	i	i	i
CCc1nc(NCC2CCCO2)c2oc3ccccc3c2n1 (stereo not given)	-7	i	-28*	i	i
O=C(/C=C/c1cn(-c2ccccc2)nc1-c1cccc(Cl)c1)N1CCN(c2ccccn2)CC1	-23	i	i	7*	i
CC(=O)N1N=C(c2cccc([N+](=O)[O-])c2)OC1c1ccc(Br)cc1 (stereo not given)	-5	-7*	i	i	i
CCS(=O)(=O)Nc1cccc(-c2cn3c(n2)SCC3)c1	-8	i	i	i	i
CC1(C)C[C@@H]2C[C@@](C)(CN2C(=O)c2cc(COc3cccc(C(F)(F)F)c3)on2)C1	-14	i	i	7*	i
CC(=O)N1c2ccc(N=Cc3cc(Br)cc(Br)c3O)cc2CC1C (stereo not given)	3	i	.	i	8*
COc1ccc(/C=N\NC(=O)c2ccccc2F)cc1COc1ccc(F)cc1F	-10	i	i	i	i
Cc1n[nH]c(C)c1NC(=O)CN1CCN(S(=O)(=O)c2ccc(C(F)(F)F)cc2)CC1	.	.	i	.	.
O=c1cc(-c2c(F)c(F)c(F)c(F)c2F)oc2ccccc12	19*	i	i	i	24*
SMILES	hERG rescue	KCNK9 block	KCNK3 inh	KCNQ1 block	KCNQ1 act
NNc1nc2cc3c(cc2s1)OCCO3	-6	i	i	i	i
Cc1ccc(S(=O)(=O)c2nc(-c3ccccc3)oc2NCc2cccnc2)cc1	-10	i	i	i	i
CCC1=NN(C(=O)Cc2ccc([N+](=O)[O-])cc2)C(O)(C(F)(F)F)C1 (stereo not given)	-7	i	i	i	i
O=C(CCNc1ccc(Cl)c(C(F)(F)F)c1)c1ccco1	-12	-7.3*	i	i	i
CN(C)CCCNS(=O)(=O)c1ccc(NC2CCCCCC2)c([N+](=O)[O-])c1	-14	i	i	8*	i
CCOC(=O)c1ccccc1NC(=O)Cn1c(-c2nonc2N)nc2ccccc21	-17	-7.6*	i	i	i
Cc1ccc(C(=O)C=CNNC(=O)c2ccccc2)cc1	-13	i	i	i	i
O=C(NNC(=S)NC(=O)c1sc2ccccc2c1Cl)c1ccc(Cl)cc1	44*	i	i	i	62*
COc1ccccc1C1CC(c2ccccc2)Nc2ncnn21 (stereo not given)	-4	i	i	i	i
Cc1c(CCOC(=O)CC23CC4CC(CC(C)(C4)C2)C3)sc[n+]1CC(=O)c1ccccc1	-18	i	i	11*	i
CCOc1cc(CNc2ccc(N3CCOCC3)cc2)cc(Br)c1OCC	-8	i	i	i	i
c1ccc2c(c1)oc1c(N3CCN(Cc4ccc5c(c4)OCO5)CC3)ncnc12	-17	i	-9.5*	i	i
Cc1cccc(C(=O)NC(=S)NNC(=O)c2cccs2)c1	-2	i	i	i	8*
Cc1ccc(S(=O)(=O)Nc2nc3ccccc3nc2NCc2ccc3c(c2)OCO3)cc1C	-9	i	i	i	i
CC1CC1c1ccc(/C=C(\C#N)C(=O)Nc2ccccc2Cl)o1 (stereo not given)	-13	i	i	i	i
CSc1nnc(C(C)(C)C)c(=O)n1/N=C/c1ccc(Cl)cc1	-6	i	i	i	i
COc1cc(NC(=O)c2cc(-c3cccnc3)nc3ccc(C)cc23)c(OC)cc1Cl	6.5*	i	.	i	i
CC(C)NC(=O)c1onc(CSc2cccc3ccccc23)c1C(=O)O	-14	i	i	i	i
O=C(Nc1cc(Sc2nc3ccccc3s2)cc([N+](=O)[O-])c1)c1ccccc1	-23	i	i	11*	i
CC(C(=O)N1CCc2ccccc21)N1CCN(Cc2ccccc2)CC1 (stereo not given)	-5	i	i	i	i
COc1ccc(NC(=O)c2cn(-c3ccccc3)nc2-c2ccncc2)cc1	25*	i	i	i	i
CCCc1nc2oc3c(NCCCN(C)C)ncnc3c2c2c1CCCC2	-8	i	i	i	8*
Cc1cc2c(cc1C)N[C@]1(C[C@H]3CCCC(=O)N4CC[C@@H](C1)[C@@H]34)C(=NC(C)(C)CC(C)(C)C)N2	.	.	i	.	.
CC(=O)C[C@H]1c2cc(C(F)(F)F)ccc2S(=O)(=O)N1Cc1ccccc1	-12	i	i	i	9*
Cc1ccc(C)c(NC(=O)C2CC(=O)N(C3CCCCC3)C2)c1 (stereo not given)	-5	i	i	i	i
COc1ccc(C(=O)NC(=S)N2CCC(C)CC2)cc1	8.2*	i	i	i	i
